Laboratory results taken from ChEMBL document CHEMBL2021813, “Semisynthetic neoclerodanes as kappa opioid receptor probes” (Bioorg Med Chem, 2012).

How the values were obtained:
[1] = target: T1, Mu-type opioid receptor (Homo sapiens, UniProt P35372); assay: Displacement of [3H]DAMGO from human recombinant mu opioid receptor expressed in CHO cells after 2 hrs by liquid scintillation counting; type: cell-based
In short: (§1)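 Membranes from CHO cells stably transfected with human DOP, MOP or KOP receptor, in 50 mM Tris-HCl pH 7.4 with a protease inhibitor cocktail. The ~2 nM [3H]radioligand was displaced by 10 drug concentrations, in triplicate, for 2 hr at 25 °C, then filtered over GF/B. Nonspecific binding was set by 20 μM levallorphan (DADLE, DAMGO) or 1 μM (−)-U69,593 (U69,593). Ki (±SD) came from full curves, n=3.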

[2] = target: T1, Mu-type opioid receptor; assay: Displacement of [3H]DAMGO from human recombinant mu opioid receptor expressed in CHO cells at 10 uM after 2 hrs by liquid scintillation counting; type: cell-based
In short: (§2)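 Radioligand (~2 nM) competition on human opioid receptor CHO membranes in Tris-HCl pH 7.4, 2 hr at 25 °C, with GF/B filtration and scintillation counting. Results are percent of control produced by a single test drug concentration, 1 μM or 10 μM as the line states. Nonspecific binding was set by 20 μM levallorphan (DADLE, DAMGO) or 1 μM (−)-U69,593 (U69,593).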

[3] = target: T2, Delta-type opioid receptor (Homo sapiens, UniProt P41143); assay: Displacement of [3H]DADLE from human recombinant delta opioid receptor expressed in CHO cells after 2 hrs by liquid scintillation counting; type: cell-based; in short: as §1
T2 sequence (P41143 whole entry): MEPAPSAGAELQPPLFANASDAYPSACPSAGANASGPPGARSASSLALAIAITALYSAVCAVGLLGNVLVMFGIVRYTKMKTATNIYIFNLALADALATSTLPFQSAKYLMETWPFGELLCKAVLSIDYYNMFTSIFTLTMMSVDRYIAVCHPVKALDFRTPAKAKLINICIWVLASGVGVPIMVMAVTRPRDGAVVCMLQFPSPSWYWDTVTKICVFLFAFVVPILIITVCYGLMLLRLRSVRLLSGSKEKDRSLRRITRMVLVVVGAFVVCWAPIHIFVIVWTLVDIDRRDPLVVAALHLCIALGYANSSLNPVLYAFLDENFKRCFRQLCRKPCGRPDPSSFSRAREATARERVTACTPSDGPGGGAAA

[4] = target: T2, Delta-type opioid receptor; assay: Displacement of [3H]DADLE from human recombinant delta opioid receptor expressed in CHO cells at 1 uM after 2 hrs by liquid scintillation counting; type: cell-based; in short: as §2
[5] = target: T3, Kappa-type opioid receptor (Homo sapiens, UniProt P41145); assay: Displacement of [3H]U69593 from human recombinant kappa opioid receptor expressed in CHO cells after 2 hrs by liquid scintillation counting; type: cell-based; in short: as §1
T3 sequence (P41145 whole entry): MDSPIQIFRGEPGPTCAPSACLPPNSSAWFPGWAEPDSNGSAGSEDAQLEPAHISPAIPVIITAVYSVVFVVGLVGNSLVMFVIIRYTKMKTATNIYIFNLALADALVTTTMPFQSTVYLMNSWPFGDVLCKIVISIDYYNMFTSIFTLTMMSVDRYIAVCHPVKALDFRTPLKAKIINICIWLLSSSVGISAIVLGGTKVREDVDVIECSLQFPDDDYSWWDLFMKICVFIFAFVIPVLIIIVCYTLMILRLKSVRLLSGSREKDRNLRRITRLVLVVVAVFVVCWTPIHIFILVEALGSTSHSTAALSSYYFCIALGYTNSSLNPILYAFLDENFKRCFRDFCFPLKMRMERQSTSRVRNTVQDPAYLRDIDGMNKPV

[6] = target: T2, Delta-type opioid receptor; assay: Displacement of [3H]DADLE from human recombinant delta opioid receptor expressed in CHO cells at 10 uM after 2 hrs by liquid scintillation counting; type: cell-based; in short: as §2
[7] = target: T3, Kappa-type opioid receptor; assay: Displacement of [3H]U69593 from human recombinant kappa opioid receptor expressed in CHO cells at 10 uM after 2 hrs by liquid scintillation counting; type: cell-based; in short: as §2
[8] = target: T1, Mu-type opioid receptor; assay: Displacement of [3H]DAMGO from human recombinant mu opioid receptor expressed in CHO cells at 1 uM after 2 hrs by liquid scintillation counting; type: cell-based; in short: as §2
[9] = target: T3, Kappa-type opioid receptor; assay: Partial agonist activity at human recombinant kappa opioid receptor expressed in CHO cells assessed as [35S]GTP-gamma-S binding after 3 hrs by liquid scintillation counting; type: functional, cell-based
In short: (§3)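 hKOP-CHO membranes (50 μg protein) were incubated with 50 pM [35S]GTP-γ-S and 40 μM GDP. Final buffer was 50 mM Tris-HCl pH 7.4, 100 mM NaCl, 10 mM MgCl2, 1 mM EDTA, 1 mM DTT and 0.1% BSA. Incubation ran 3 hr at 25 °C. Nonspecific binding was set with 40 μM GTP-γ-S. Bound label was separated by vacuum filtration through GF/B and counted.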

[10] = target: T3, Kappa-type opioid receptor; assay: Partial agonist activity at human recombinant kappa opioid receptor expressed in CHO cells assessed as [35S]GTP-gamma-S binding after 3 hrs by liquid scintillation counting relative to (-)U50488; type: functional, cell-based; in short: as §3
[11] = target: T3, Kappa-type opioid receptor; assay: Agonist activity at human recombinant kappa opioid receptor expressed in CHO cells assessed as [35S]GTP-gamma-S binding after 3 hrs by liquid scintillation counting; type: functional, cell-based; in short: as §3
[12] = target: T3, Kappa-type opioid receptor; assay: Agonist activity at human recombinant kappa opioid receptor expressed in CHO cells assessed as [35S]GTP-gamma-S binding after 3 hrs by liquid scintillation counting relative to (-)U50488; type: functional, cell-based; in short: as §3
[13] = Chemical solubility of the compound in 50 mM Tris-HCl at pH 7.4; type: physicochemical; conditions: buffer
[14] = target: T3, Kappa-type opioid receptor; assay: Agonist activity at human recombinant kappa opioid receptor expressed in CHO cells assessed as calcium mobilization after 1 hrs by fluorescence analysis; type: functional, cell-based
In short: (§4)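 CHO cells stably expressing KOP receptor with Gαq16 were plated at 30,000 cells/well and grown overnight at 37 °C. They were loaded with Calcium 5 dye in HBSS with 20 mM HEPES, 0.25% BSA, 1% DMSO and probenecid for 1 h at 37 °C. Compounds were added at 10X after a ~17 sec baseline, and fluorescence (ex 485/em 525 nm) was read every 1.52 sec for 60 sec. EC50 and Emax are given ±SD.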

[15] = target: T3, Kappa-type opioid receptor; assay: Agonist activity at human recombinant kappa opioid receptor expressed in CHO cells assessed as calcium mobilization after 1 hrs by fluorescence analysis relative to U69593; type: functional, cell-based; in short: as §4

T1 sequence (P35372 whole entry): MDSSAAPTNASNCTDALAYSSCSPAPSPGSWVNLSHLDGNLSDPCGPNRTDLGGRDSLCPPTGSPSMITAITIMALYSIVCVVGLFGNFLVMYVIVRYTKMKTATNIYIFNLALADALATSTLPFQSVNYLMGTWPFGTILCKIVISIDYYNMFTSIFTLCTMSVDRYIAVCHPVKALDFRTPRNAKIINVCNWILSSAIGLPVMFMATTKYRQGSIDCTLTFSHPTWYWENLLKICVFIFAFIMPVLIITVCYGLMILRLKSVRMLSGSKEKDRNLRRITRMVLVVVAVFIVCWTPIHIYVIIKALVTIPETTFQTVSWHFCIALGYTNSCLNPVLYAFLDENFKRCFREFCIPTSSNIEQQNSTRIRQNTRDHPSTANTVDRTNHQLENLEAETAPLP

Row | SMILES | Ki [1] [nM] | Ki [3] [nM] | Activity [4] [%] | Ki [5] [nM] | Activity [6] [%] | other results
1 | COC(=O)[C@@H]1C[C@H](OC(C)=O)C(=O)[C@H]2[C@@]1(C)CC[C@H]1C(=O)O[C@H](C(=O)c3ccccc3OC)C[C@]21C | > 10000 | > 10000 | 87 | 1070 |  | Activity [2]: 53%
2 | COC(=O)[C@@H]1C[C@H](OC(C)=O)C(=O)[C@H]2[C@@]1(C)CC[C@H]1C(=O)O[C@H](C(=O)c3cc4ccccc4o3)C[C@]21C | > 10000 | > 10000 |  | > 10000 | 91 | Activity [2]: 100%; Activity [7]: 92%
3 | COC(=O)[C@@H]1C[C@H](OC(C)=O)C(=O)[C@H]2[C@@]1(C)CC[C@H]1C(=O)O[C@H](C(=O)c3cccc(C(F)(F)F)c3)C[C@]21C | 3400 | > 1000 | 46 | 2260 |  | 
4 | COC(=O)[C@@H]1C[C@H](OC(C)=O)C(=O)[C@H]2[C@@]1(C)CC[C@H]1C(=O)O[C@H](C(=O)c3cccc(O)c3)C[C@]21C | > 1000 | > 10000 |  | 110 | 80 | Activity [8]: 55%
5 | COC(=O)[C@@H]1C[C@H](OC(C)=O)C(=O)[C@H]2[C@@]1(C)CC[C@H]1C(=O)O[C@H](C(=O)c3cccc(C#N)c3)C[C@]21C | > 1000 | > 10000 | 68 | 220 |  | Activity [8]: 61%
6 | COC(=O)[C@@H]1C[C@H](OC(C)=O)C(=O)[C@H]2[C@@]1(C)CC[C@H]1C(=O)O[C@H](C(=O)c3ccccc3)C[C@]21C | 1490 | > 10000 |  | 70 | 100 | EC50 [9]: 2280 nM; Emax [10]: 74%
7 | COC(=O)[C@@H]1C[C@H](OC(C)=O)C(=O)[C@H]2[C@@]1(C)CC[C@H]1C(=O)O[C@H](/C=C/c3ccoc3)C[C@]21C | > 10000 | > 10000 |  | 1120 | 66 | Activity [2]: 78%
8 | COC(=O)[C@@H]1C[C@H](OC(C)=O)C(=O)[C@H]2[C@@]1(C)CC[C@H]1C(=O)O[C@H](C(=O)c3ccco3)C[C@]21C | 9800 | > 10000 |  | 80 | 91 | EC50 [11]: 2130 nM; Emax [12]: 92%
9 | COC(=O)[C@@H]1C[C@H](OC(C)=O)C(=O)[C@H]2[C@@]1(C)CC[C@H]1C(=O)O[C@H](/C=C\c3ccoc3)C[C@]21C |  |  |  |  | 94 | Emax [12]: 105%; solubility [13]: Insoluble
10 | COC(=O)[C@@H]1C[C@H](OC(C)=O)C(=O)[C@H]2[C@@]1(C)CC[C@H]1C(=O)O[C@H](C(=O)c3cccc(OC)c3)C[C@]21C | 3090 | > 10000 | 77 | 290 |  | 
11 | COC(=O)[C@@H]1C[C@H](OC(C)=O)C(=O)[C@H]2[C@@]1(C)CC[C@H]1C(=O)O[C@H](C(=O)c3ccccc3O)C[C@]21C | 3600 | > 10000 |  | 500 | 94 | 
12 | COC(=O)[C@@H]1C[C@H](OC(C)=O)C(=O)[C@H]2[C@@]1(C)CC[C@H]1C(=O)O[C@H](C(=O)c3cccc(C(N)=O)c3)C[C@]21C | > 10000 | > 10000 | 52 | 40 |  | EC50 [11]: 730 nM; Activity [8]: 84%; Emax [12]: 92%; EC50 [14]: 75.4 nM; Emax [15]: 97%
